# Test results: ChEMBL document CHEMBL3091336, “Analogs of the Allosteric Heat Shock Protein 70 (Hsp70) Inhibitor, MKT-077, as Anti-Cancer Agents” (ACS Med Chem Lett, 2013)
# Calls of active or inactive are those of the source. The calls are words filed in the database; no cut-off is given here.
# How the values were obtained:
# MEF = assay: Cytotoxicity against C57BL/6 mouse MEF assessed as growth inhibition after 72 hrs by MTT assay; format: cell-based; conditions: C57BL/6, MEF
# In short: (§1)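 Antiproliferative activity measured by MTT assay. EC50 is the average of triplicate experiments, with error as SEM.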
# MDA-MB-231 [1] = assay: Induction of autophagic flux in human MDA-MB-231 cells assessed as increase in p62 oligomerization at 5 to 10 uM after 24 hrs; format: functional, cell-based
# MDA-MB-231 [2] = assay: Induction of autophagic flux in human MDA-MB-231 cells assessed as decrease in p62 monomer level at 5 to 10 uM after 24 hrs; format: functional, cell-based
# [3] = Half life in mouse liver microsomes at 1 uM incubated for 15 mins prior to beta-NADPH addition by LC-MS/MS analysis; format: ADME, Microsome; conditions: for t1/2: microsomes, 0.25 h, 1 µM
# In short: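 Compounds at 1 μM incubated with mouse liver microsomes. Degradation followed by LC–MS and reported as half-life.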
# MCF7 [4] = assay: Induction of autophagic flux in human MCF7 cells assessed as decrease in p62 monomer level at 5 to 10 uM after 24 hrs; format: functional, cell-based
# MDA-MB-231 [5] = assay: Cytotoxicity against human MDA-MB-231 cells assessed as growth inhibition after 72 hrs by MTT assay; format: functional, cell-based; conditions: MDA-MB-231, 72 h; in short: as §1
# MCF7 [6] = assay: Induction of autophagic flux in human MCF7 cells assessed as increase in p62 oligomerization at 5 to 10 uM after 24 hrs; format: functional, cell-based
# MDA-MB-231 [7] = assay: Induction of apoptosis in human MDA-MB-231 cells assessed as PARP cleavage at 10 uM after 48 hrs; format: functional, cell-based
# In short: (§2)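 MDA-MB-231 cells treated for 48 h. Cleavage of caspase 3 and PARP detected by Western blot. Representative of duplicate experiments.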
# MDA-MB-231 [8] = assay: Induction of apoptosis in human MDA-MB-231 cells assessed as caspase-3 cleavage at 10 uM after 48 hrs; format: functional, cell-based; in short: as §2
# MCF7 [9] = assay: Cytotoxicity against human MCF7 cells assessed as growth inhibition after 72 hrs by MTT assay; format: functional, cell-based; conditions: MCF7, 72 h; in short: as §1
# [10] = Binding affinity to [1H-15N]-DnaK (1 to 388) nucleotide binding domain (unknown origin) at 200 uM by NMR analysis
# [11] = Selectivity ratio of EC50 for C57BL/6 mouse MEF to EC50 for human MCF-7 cells; format: ADME, cell-based; conditions: C57BL/6, mouse and human, mouse embryonic fibroblasts (MEF) versus MCF-7 cells; read-out: Ratio EC50
# In short: (§3)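 Antiproliferative EC50 values measured by MTT assay in mouse embryonic fibroblasts and in the breast cancer line (MCF7 or MDA-MB-231), averaged over triplicate experiments, error SEM. Selectivity taken as the ratio of fibroblast EC50 to cancer-cell EC50.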
# MDA-MB-231 [12] = assay: Inhibition of HSP70 in human MDA-MB-231 cells assessed as reduction of Raf level at 0.6 to 10 uM after 24 hrs by Western blot analysis; format: cell-based
# In short: (§4)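 MCF7 or MDA-MB-231 cells treated for 24 h across a range of concentrations. Lysates probed by Western blot for the Hsp70 clients p53, Akt1 and Raf1, alongside Hsp70 and Hsp90. Blots are representative of experiments run in triplicate.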
# MCF7 [13] = assay: Inhibition of HSP70 in human MCF7 cells assessed as induction of […] p53 level at 5 to 10 uM after 24 hrs by Western blot analysis; format: cell-based
# In short: (§5)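 MCF7 and MDA-MB-231 cells treated for 24 h across a range of concentrations. Lysates Western blotted for p53, Akt1, Raf1, Hsp70 and Hsp90. Representative of triplicate experiments.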
# MDA-MB-231 [14] = assay: Upregulation of Hsp70 protein expression in human MDA-MB-231 cells at 0.6 to 10 uM after 24 hrs by Western blot analysis; format: functional, cell-based; in short: as §5
# [15] = Selectivity ratio of EC50 for C57BL/6 mouse MEF to EC50 for human MDA-MB-231 cells; format: ADME; conditions: C57BL/6, mouse and human, mouse embryonic fibroblasts (MEF) versus MDA-MB-231 cells; in short: as §3
# MDA-MB-231 [16] = assay: Upregulation of Hsp90 protein expression in human MDA-MB-231 cells at 0.6 to 10 uM after 24 hrs by Western blot analysis; format: functional, cell-based; in short: as §5
# MCF7 [17] = assay: Inhibition of HSP70 in human MCF7 cells assessed as reduction of Akt1 level at 0.6 to 10 uM after 24 hrs by Western blot analysis; format: cell-based; in short: as §4
# MDA-MB-231 [18] = assay: Inhibition of HSP70 in human MDA-MB-231 cells assessed as reduction of Akt1 level at 0.6 to 10 uM after 24 hrs by Western blot analysis; format: cell-based; in short: as §4
# MCF7 [19] = assay: Inhibition of HSP70 in human MCF7 cells assessed as reduction of Raf level at 0.6 to 10 uM after 24 hrs by Western blot analysis; format: cell-based; in short: as §4
# MCF7 [20] = assay: Upregulation of Hsp90 protein expression in human MCF7 cells at 0.6 to 10 uM after 24 hrs by Western blot analysis; format: functional, cell-based; in short: as §5
# MCF7 [21] = assay: Upregulation of Hsp70 protein expression in human MCF7 cells at 0.6 to 10 uM after 24 hrs by Western blot analysis; format: functional, cell-based; in short: as §5
# [22] = Drug metabolism in mouse liver microsomes assessed as compound life time; format: ADME, Microsome
# In short: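 Compounds at 1 μM incubated with liver microsomes from C57BL/6 mice; disappearance of parent compound followed by LC–MS and reported as microsomal lifetime (t1/2, min).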
# [23] = target: Heat shock cognate 71 kDa protein (Homo sapiens, UniProt P11142); assay: Binding affinity to human HSC70 after 3 hrs by ELISA
# Chain of Heat shock cognate 71 kDa protein (P11142 whole entry): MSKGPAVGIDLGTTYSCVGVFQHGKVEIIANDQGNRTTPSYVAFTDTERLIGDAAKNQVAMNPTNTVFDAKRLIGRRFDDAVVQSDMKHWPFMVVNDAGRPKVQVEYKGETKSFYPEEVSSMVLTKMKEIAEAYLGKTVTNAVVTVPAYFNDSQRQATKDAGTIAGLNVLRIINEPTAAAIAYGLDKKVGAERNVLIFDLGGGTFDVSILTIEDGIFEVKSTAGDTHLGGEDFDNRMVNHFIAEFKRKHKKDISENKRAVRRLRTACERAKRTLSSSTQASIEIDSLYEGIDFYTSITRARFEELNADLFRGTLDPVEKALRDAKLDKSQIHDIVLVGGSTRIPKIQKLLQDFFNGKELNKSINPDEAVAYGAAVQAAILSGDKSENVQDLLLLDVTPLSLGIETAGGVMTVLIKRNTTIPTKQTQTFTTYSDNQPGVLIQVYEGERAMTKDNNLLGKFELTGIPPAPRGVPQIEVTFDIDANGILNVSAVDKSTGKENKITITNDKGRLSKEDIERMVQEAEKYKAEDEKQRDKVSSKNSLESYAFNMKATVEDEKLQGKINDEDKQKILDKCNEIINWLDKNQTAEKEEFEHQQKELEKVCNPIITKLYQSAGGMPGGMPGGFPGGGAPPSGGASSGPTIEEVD
structure (smiles),measurement,setting,value
CCn1c(=O)/c(=C2\Sc3cc(Cl)ccc3N2C)s/c1=C\c1scc[n+]1Cc1ccccc1.[Cl-],EC50,MEF,24 µM
same,Activity,MDA-MB-231 [1],Active
same,Activity,MDA-MB-231 [2],Active
same,t1/2,[3],37 min
same,Activity,MCF7 [4],Active
same,EC50,MDA-MB-231 [5],0.4 µM
same,Activity,MCF7 [6],Active
same,Activity,MDA-MB-231 [7],Active
same,Activity,MDA-MB-231 [8],Active
same,EC50,MCF7 [9],0.7 µM
same,Activity,[10],Active
CCn1c(=O)/c(=C2\Sc3cccc(F)c3N2C)s/c1=C\c1scc[n+]1Cc1ccccc1.[Cl-],selectivity ratio,[11],8
same,inhibition,MDA-MB-231 [12],25%
same,inhibition,MCF7 [13],Active
same,EC50,MEF,8.3 µM
same,Activity,MDA-MB-231 [14],inactive
same,selectivity ratio,[15],21
same,Activity,MDA-MB-231 [16],inactive
same,t1/2,[3],ND(Insoluble)
same,inhibition,MCF7 [17],25%
same,inhibition,MDA-MB-231 [18],25%
same,inhibition,MCF7 [19],25%
same,EC50,MDA-MB-231 [5],0.4 µM
same,EC50,MCF7 [9],1 µM
same,Activity,MCF7 [20],inactive
same,Activity,MCF7 [21],inactive
CCn1c(=O)/c(=C2\Sc3ccccc3N2C)s/c1=C\c1cccc[n+]1CC.[Cl-],EC50,MEF,> 50 µM
same,Time,[22],4.4 min
same,half-life at 1 µM,[3]; liver microsomes,< 5 min
same,EC50,MDA-MB-231 [5],1.4 µM
same,EC50,MCF7 [9],2.2 µM
CCn1c(=O)/c(=C2\Sc3ccc(Cl)cc3N2C)s/c1=C\c1cccc[n+]1CCCCCCNC(=O)CCCC[C@@H]1SC[C@@H]2NC(=O)N[C@@H]21,Kd,[23],4 µM
CCn1c(=O)/c(=C2\Sc3c(Cl)cccc3N2C)s/c1=C\c1cccc[n+]1CCCCCCNC(=O)CCCC[C@@H]1SC[C@@H]2NC(=O)N[C@@H]21,Kd,[23],2.6 µM
